Measurements published in ChEMBL document CHEMBL4715754, “Slowing down fat digestion and absorption by an oxadiazolone inhibitor targeting selectively gastric lipolysis” (2016).

Legend:
[1] = biological target: T1, Pancreatic triacylglycerol lipase (Sus scrofa) (UniProt P00591); experiment: Inhibition of porcine pancreatic lipase at 400:1 molar excess compound concentration preincubated for 30 mins at 25 degreeC relative to control
T1 sequence (whole entry): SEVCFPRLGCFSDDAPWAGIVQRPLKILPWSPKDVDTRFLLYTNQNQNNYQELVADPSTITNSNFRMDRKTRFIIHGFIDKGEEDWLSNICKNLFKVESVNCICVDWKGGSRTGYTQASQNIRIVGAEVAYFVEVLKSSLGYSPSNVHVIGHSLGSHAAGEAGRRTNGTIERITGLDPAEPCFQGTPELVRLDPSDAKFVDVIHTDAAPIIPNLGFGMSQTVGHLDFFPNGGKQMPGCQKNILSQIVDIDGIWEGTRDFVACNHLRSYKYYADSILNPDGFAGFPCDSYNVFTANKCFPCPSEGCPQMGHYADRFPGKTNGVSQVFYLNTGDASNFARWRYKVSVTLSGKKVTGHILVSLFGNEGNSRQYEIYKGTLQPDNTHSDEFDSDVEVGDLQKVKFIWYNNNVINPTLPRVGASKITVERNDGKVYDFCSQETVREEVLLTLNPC
Summary of the method: (§1)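 Pancreatic lipase from human pancreatic juice (54 µg/mL HPL stock) or porcine pancreatic extract (32 µg/mL PPL stock) was held in 10 mM MES pH 7.0, 150 mM NaCl. It was pre-incubated with inhibitor from DMSO stock for 30 min at 25 °C with 4 mM NaTDC at varied molar excess. Residual activity was read by pH-stat on tributyrin at 37 °C, pH 8.0, with 2 mM CaCl₂ and 4 mM NaTDC. x_I50 was taken from residual activity; DMSO-only controls were run.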

[2] = biological target: T2, Gastric triacylglycerol lipase (Canis lupus familiaris) (UniProt P80035); experiment: Inhibition of recombinant dog gastric lipase assessed as residual activity by measuring half-inactivation time at 20:1 molar excess compound concentration preincubated for 1 hr at 25 degreeC
T2 sequence (whole entry): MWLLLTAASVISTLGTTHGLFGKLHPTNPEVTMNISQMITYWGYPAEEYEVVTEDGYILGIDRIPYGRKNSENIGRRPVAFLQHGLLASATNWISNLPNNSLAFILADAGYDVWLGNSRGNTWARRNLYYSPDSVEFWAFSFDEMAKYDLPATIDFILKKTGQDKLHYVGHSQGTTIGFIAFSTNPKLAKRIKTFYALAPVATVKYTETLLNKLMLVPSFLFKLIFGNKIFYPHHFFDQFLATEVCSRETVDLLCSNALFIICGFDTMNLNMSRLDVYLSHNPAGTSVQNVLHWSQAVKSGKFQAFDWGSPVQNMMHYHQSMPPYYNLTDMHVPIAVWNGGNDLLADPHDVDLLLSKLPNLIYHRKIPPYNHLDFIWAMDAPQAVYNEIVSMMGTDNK
Summary of the method: (§2)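 Enzyme pre-incubated with inhibitor (DMSO stock) at fixed molar excess for 1 h at 25 °C without substrate: hCEH x_I=4 (1 mM NaTDC assay), RLL and DGL x_I=20 with 4 mM NaTDC, GPLRP2 x_I=2 with 2 mM NaTDC. Residual activity sampled at intervals by pH-stat on tributyrin emulsion at 37 °C; t1/2 taken at 50% residual activity. DMSO-only controls; at least triplicate.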

[3] = tested on: Rattus norvegicus; experiment: Inhibition of lipolysis in mesenteric lymph duct-cannulated Wistar rat model assessed as initial velocity of fatty acid output at 5.3 mg/kg supplemented with olive oil emulsion and measured after 24 hrs (reference value: 12.3 +/- 0.46 mg/ml/h); type: functional
[4] = biological target: T3, Pancreatic triacylglycerol lipase (Homo sapiens) (UniProt P16233); experiment: Inhibition of human pancreatic lipase at 400:1 molar excess compound concentration preincubated for 30 mins at 25 degreeC relative to control; summary of the method: as §1
T3 sequence (whole entry): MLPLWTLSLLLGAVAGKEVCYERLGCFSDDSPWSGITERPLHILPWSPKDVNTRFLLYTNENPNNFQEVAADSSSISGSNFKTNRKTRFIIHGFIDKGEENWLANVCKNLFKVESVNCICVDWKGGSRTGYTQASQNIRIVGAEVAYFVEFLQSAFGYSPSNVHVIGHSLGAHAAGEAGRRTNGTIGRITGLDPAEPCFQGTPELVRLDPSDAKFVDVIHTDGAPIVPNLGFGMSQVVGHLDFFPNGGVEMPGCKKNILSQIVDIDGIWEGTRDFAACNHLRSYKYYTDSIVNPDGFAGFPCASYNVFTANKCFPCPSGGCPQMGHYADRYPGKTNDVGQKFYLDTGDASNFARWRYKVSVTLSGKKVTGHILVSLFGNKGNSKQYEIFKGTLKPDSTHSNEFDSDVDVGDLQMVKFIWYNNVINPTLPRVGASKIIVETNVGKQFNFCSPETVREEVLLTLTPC

[5] = species: Homo sapiens; experiment: Inhibition of human pancreatic carboxylesterase preincubated for 1 hr at 25 degreeC
[6] = biological target: T4, Pancreatic lipase-related protein 2 (Cavia porcellus) (UniProt P81139); experiment: Inhibition of recombinant guinea pig PL-RP2 expressed in Aspergillus oryzae preincubated for 1 hr at 25 degreeC
T4 sequence (whole entry): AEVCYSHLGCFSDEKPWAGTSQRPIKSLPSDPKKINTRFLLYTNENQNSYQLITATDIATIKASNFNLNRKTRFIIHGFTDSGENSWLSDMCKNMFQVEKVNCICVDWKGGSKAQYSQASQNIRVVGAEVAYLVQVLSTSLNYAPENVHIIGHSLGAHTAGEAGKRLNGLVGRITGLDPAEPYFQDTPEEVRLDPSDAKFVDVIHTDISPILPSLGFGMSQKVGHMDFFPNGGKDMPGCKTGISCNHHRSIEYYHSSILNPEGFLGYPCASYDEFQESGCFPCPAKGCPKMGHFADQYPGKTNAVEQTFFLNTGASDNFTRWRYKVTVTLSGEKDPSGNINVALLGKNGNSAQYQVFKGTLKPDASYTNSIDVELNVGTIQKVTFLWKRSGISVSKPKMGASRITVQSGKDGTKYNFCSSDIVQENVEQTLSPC

[7] = biological target: T4, Pancreatic lipase-related protein 2 (Cavia porcellus); experiment: Inhibition of recombinant guinea pig PL-RP2 expressed in Aspergillus oryzae assessed as residual activity by measuring half-inactivation time at 2:1 molar excess compound concentration preincubated for 1 hr at 25 degreeC; summary of the method: as §2
[8] = biological target: T5, Gastric triacylglycerol lipase (Rattus norvegicus) (UniProt P04634); experiment: Inhibition of rat lingual lipase preincubated for 1 hr at 25 degreeC; summary of the method: as §2
T5 sequence (whole entry): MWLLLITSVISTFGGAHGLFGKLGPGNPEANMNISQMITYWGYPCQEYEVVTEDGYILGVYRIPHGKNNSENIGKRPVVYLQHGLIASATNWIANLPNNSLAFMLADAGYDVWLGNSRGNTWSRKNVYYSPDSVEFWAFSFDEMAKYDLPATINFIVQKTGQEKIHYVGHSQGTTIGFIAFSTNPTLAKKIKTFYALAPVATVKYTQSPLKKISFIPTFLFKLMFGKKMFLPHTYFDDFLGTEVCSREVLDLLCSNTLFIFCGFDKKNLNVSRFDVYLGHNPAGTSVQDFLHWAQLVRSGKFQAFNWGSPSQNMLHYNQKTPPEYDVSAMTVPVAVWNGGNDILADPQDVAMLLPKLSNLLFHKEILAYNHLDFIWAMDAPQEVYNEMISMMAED

| SMILES | inhibition [1] [%] | T1/2 [2] [s] | V0 [3] [mg/mL/h] | inhibition [4] [%] | XI50 [5] [molar excess] | XI50 [6] [molar excess] | T1/2 [7] [s] | XI50 [8] [molar excess] |
| --- | --- | --- | --- | --- | --- | --- | --- | --- |
| O=c1oc(OCCOCc2ccccc2)nn1-c1cccc(Oc2ccccc2)c1 | 13.2 | 101 | 9.8 | 19.3 | 1.42 | 0.64 | 31.2 | 1.43 |
| CCCCCCCCCCC[C@@H](C[C@@H]1OC(=O)[C@H]1CCCCCC)OC(=O)[C@@H](CC(C)C)NC=O | 93.1 | 35.4 | 4.4 | 91.5 | 0.78 | 0.53 | 24 | 0.7 |
